Insulin prom up = MIN6 insulin promoter up-regulation; MIN6 insulin promoter-GFP reporter, high-content imaging; hits give high values; z-score at 5 µM; 190,000 tested, 0.3% active; AID 1625;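 active = z-score above 3 at 5 µM with at least 500 cells counted in the well; inconclusive = wells under 500 cells, flagged as cytotoxic or low count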
bCat nuc transl = modulators of beta-catenin nuclear translocation. nuclear translocation activity, % at 5 µM. AID 1665. HeLa beta-catenin nuclear translocation, immunofluorescence imaging. 190,000 tested, 0.3% active;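 active = nuclear translocation activity above 50% at 5 µM, with a well cell count of 50 or more; inconclusive = wells under 50 cells across six images, flagged as toxic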;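 note: per-cell ratio of nuclear to cytoplasmic median beta-catenin stain intensity; plate controls were DMSO negative control for no effect and GSK-3 inhibitor IX positive control for full effect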
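Test system: human HeLa cell line; Doses: 5 µM primary, 0.02–20 µM confirmation; Incubation: 24 h compound exposure, 37°C; Detection: beta-catenin immunofluorescence imaging with DAPI; Read-out: beta-catenin nuclear/cytoplasmic ratio, % activation.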
HSV replic up = HSV replication enhancement; HSV replication augmentation in cells, fold increase; maximum fold increase; 220,000 tested, 0.005% active; AID 1956; in the data active = maximum fold increase above about 1.5; inconclusive = no clear call, values can overlap the other calls; tested in PC3 cells
MT stabilizer = microtubule stabilizers in HeLa cells | HeLa tubulin immunostaining HCS, 24 h; share of cells brighter than vehicle mean+2SD | % tubulin-high responders, % at 10 µM | 200,000 tested, 0.83% active | AID 2205;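 active = plate Z-score above 3 for both tubulin-high and condensed-nucleus cell shares, with cell loss under 80%, at 10 µM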;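 note: anti alpha tubulin signal scored within the nucleus-defined area of each cell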
Furin inhibitor = human furin inhibition. inhibition, % at 20 µM or 30 µM. 220,000 tested, 0.061% active. P09958. purified furin, fluorogenic substrate cleavage; in the data active = inhibition above about 25%
Target sequence (P09958 108-714 limits assumed): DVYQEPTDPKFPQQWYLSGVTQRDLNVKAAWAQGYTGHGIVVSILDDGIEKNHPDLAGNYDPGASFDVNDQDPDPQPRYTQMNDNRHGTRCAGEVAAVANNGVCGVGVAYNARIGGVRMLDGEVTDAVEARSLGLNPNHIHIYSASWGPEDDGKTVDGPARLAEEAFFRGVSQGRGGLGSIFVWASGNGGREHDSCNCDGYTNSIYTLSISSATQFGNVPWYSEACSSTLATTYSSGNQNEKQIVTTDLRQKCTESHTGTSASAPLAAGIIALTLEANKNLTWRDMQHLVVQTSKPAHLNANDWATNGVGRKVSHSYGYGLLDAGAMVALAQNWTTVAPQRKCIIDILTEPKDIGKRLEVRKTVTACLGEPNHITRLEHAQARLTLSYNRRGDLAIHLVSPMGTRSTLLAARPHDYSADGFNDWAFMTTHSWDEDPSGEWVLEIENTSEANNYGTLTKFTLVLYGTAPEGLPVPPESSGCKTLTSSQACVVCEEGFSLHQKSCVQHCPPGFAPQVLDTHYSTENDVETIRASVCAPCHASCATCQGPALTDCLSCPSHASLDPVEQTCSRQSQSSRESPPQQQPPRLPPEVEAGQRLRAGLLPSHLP
Autophagy HCS = modulators of autophagy; MEF GFP-LC3 puncta imaging; test concentration mostly 10 µM; calls only at 10 µM (by protocol); 190,000 tested, 0.98% active; AID 463193;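 active = percentage of spot-positive cells more than 3 SD above its plate mean, without a fluorescence outlier flag or 80% toxicity; inconclusive = no clear call, values can overlap the other calls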;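 note: spot-positive cell cutoff set from DMSO-treated cells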
Active calls of the source: *. Hits are enriched below; roughly 1.9% of the tested compounds scored in any of these assays.

How did CCOC(=O)C1CCN(CC(=O)Nc2c(C(=O)OC)[nH]c3cccc(Cl)c23)CC1 do in these assays?
Insulin prom up: 0.2; bCat nuc transl: 1.0; HSV replic up: inactive; MT stabilizer: 1.5; Furin inhibitor: -19.6; Autophagy HCS: inactive

How did CCOC(=O)C1=NNC2C(=O)N(Cc3ccccc3)C(=O)C12 (centres undefined) do in these assays?
Insulin prom up: 0.79; bCat nuc transl: 0.2; HSV replic up: inactive; Furin inhibitor: -0.2

What do the screens show for `O=C(O)CCCCCN1C(=O)/C(=C\c2ccc(-c3ccc(Cl)cc3)o2)SC1=S`?
Insulin prom up: 4.23*; bCat nuc transl: 0.5; HSV replic up: inconclusive; Furin inhibitor: -8.9

What do the screens show for `Clc1cccc(-c2cc3nc4c(c(N5CCNCC5)n3n2)CCCC4)c1`?
bCat nuc transl: 4.1; HSV replic up: inactive; MT stabilizer: 6.6; Furin inhibitor: -22.2; Autophagy HCS: active

How did CN(N)c1nc(-c2ccccc2)nnc1C(F)(F)F do in these assays?
Insulin prom up: -1.04; bCat nuc transl: 3.1; HSV replic up: inactive; MT stabilizer: 2.5; Furin inhibitor: -11.2; Autophagy HCS: inactive

Results for O=C(Nc1ccc(N2CCN(c3ccc(O)cc3)CC2)cc1)Oc1ccccc1 ?
Insulin prom up: -0.31; bCat nuc transl: 2.6; HSV replic up: inactive; MT stabilizer: 17.9*; Furin inhibitor: -14.2; Autophagy HCS: inactive

What do the screens show for `CCC(C)C(NC(=O)c1ccccc1NC(=O)c1ccco1)C(=O)NNC(=O)c1ccncc1` (centres undefined)?
Insulin prom up: -0.3; bCat nuc transl: 1.3; HSV replic up: inactive; Furin inhibitor: 0.6

What do the screens show for `COc1ccc(-c2noc(CCC(=O)NCCCN3CCC(Cc4ccccc4)CC3)n2)cc1`?
Insulin prom up: -1.8; HSV replic up: inactive; MT stabilizer: 4.7; Furin inhibitor: -21.5; Autophagy HCS: active

What do the screens show for `Cc1cccc2cc(C(c3nnnn3Cc3ccccc3)N3CCCc4ccccc43)c(=O)[nH]c12` (centres undefined)?
HSV replic up: inactive; MT stabilizer: 3.3; Furin inhibitor: -18.3; Autophagy HCS: active

What do the screens show for `COc1ccc(NC(=O)Cc2c(Sc3ccccc3)c3ccccc3n2C)cc1`?
Insulin prom up: -0.01; bCat nuc transl: -3.2; HSV replic up: inactive; MT stabilizer: 3.2; Furin inhibitor: -4.8; Autophagy HCS: inactive

How did Cc1ccc(C2Nc3ccccc3C(=O)N2Cc2ccco2)cc1 (centres undefined) do in these assays?
Insulin prom up: 1.04; bCat nuc transl: 4.7; HSV replic up: inactive; MT stabilizer: 17.7*; Furin inhibitor: -5.1; Autophagy HCS: inactive

Results for Cc1c(C(=O)Nc2ccc3c4c(cccc24)CC3)cccc1[N+](=O)[O-] ?
Insulin prom up: -0.18; bCat nuc transl: -2.4; HSV replic up: inactive; MT stabilizer: 21.8*; Furin inhibitor: -17.1; Autophagy HCS: inactive

How did Cc1ccc(C(=O)c2cc([N+](=O)[O-])ccc2N2CCN(C)CC2)cc1 do in these assays?
Insulin prom up: -1.07; bCat nuc transl: 70.6*; HSV replic up: inactive; MT stabilizer: 40.8*; Furin inhibitor: -17.6; Autophagy HCS: inactive

How did CCOC(=O)C1C(=O)C=C(c2ccc(C)cc2)CC1c1ccccc1 (centres undefined) do in these assays?
Insulin prom up: -0.36; bCat nuc transl: 0.0; HSV replic up: inactive; MT stabilizer: 3.4; Furin inhibitor: -8.9; Autophagy HCS: inactive

How did CCCCN(C(=O)c1ccc(NC(=O)C(C)C)cc1)c1ccccc1 do in these assays?
bCat nuc transl: 0.6; HSV replic up: inactive; MT stabilizer: 6.8; Furin inhibitor: -24.4; Autophagy HCS: inactive

What do the screens show for `C=CCn1c(SCc2nc3sc(C(=O)O)c(C)c3c(=O)[nH]2)nnc1-c1ccc(C(C)(C)C)cc1`?
Insulin prom up: 0.17; bCat nuc transl: -2.5; HSV replic up: inactive; Furin inhibitor: -7.7

How did C=CCN(Cc1nc(-c2ccc(OC)c(OC)c2)oc1C)C1CCS(=O)(=O)C1 (centres undefined) do in these assays?
Insulin prom up: -1.07; bCat nuc transl: 0.1; HSV replic up: inactive; MT stabilizer: 2.3; Furin inhibitor: -27.0; Autophagy HCS: inactive

How did O=C1C=C(Nc2ccc(Cl)cc2)CC(c2ccccc2)C1 (centres undefined) do in these assays?
Insulin prom up: -0.14; bCat nuc transl: 125.9*; HSV replic up: inactive; MT stabilizer: 14.3*; Furin inhibitor: -21.6; Autophagy HCS: inactive

Results for O=C(N/N=C\c1cn(-c2ccccc2)nc1-c1ccccc1)c1ccc2c(c1)OCO2 ?
Insulin prom up: -0.41; bCat nuc transl: 0.4; HSV replic up: inactive; MT stabilizer: 2.5; Furin inhibitor: -16.6; Autophagy HCS: inactive

How did O=C(COc1cccc2cccnc12)N/N=C/c1ccccc1O do in these assays?
Insulin prom up: 0.38; bCat nuc transl: 1.6; HSV replic up: inactive; Furin inhibitor: -12.3

Results for Cc1c(CCC(=O)O)c(=O)oc2cc3occ(-c4ccc(F)cc4)c3cc12 ?
Insulin prom up: -0.56; bCat nuc transl: -1.1; HSV replic up: inactive; MT stabilizer: 3.0; Furin inhibitor: -5.5; Autophagy HCS: inactive

How did CC(C)NC(=O)N1CCN(c2ccncc2S(=O)(=O)N2CCOCC2)CC1 do in these assays?
Insulin prom up: 5.83*; bCat nuc transl: -4.1; HSV replic up: inactive; MT stabilizer: 2.2; Furin inhibitor: -15.4; Autophagy HCS: inactive

Results for CCc1ccc(-c2cc(C(F)(F)F)n3nc(C(=O)Nc4cnn(Cc5ccccc5C)c4)cc3n2)s1 ?
HSV replic up: inactive; MT stabilizer: inactive; Furin inhibitor: -22.5; Autophagy HCS: inconclusive

How did Cc1ccc(C(=O)O/N=C(\N)c2cccc([N+](=O)[O-])c2)cc1 do in these assays?
Insulin prom up: 1.92; bCat nuc transl: -1.9; HSV replic up: inactive; MT stabilizer: 1.8; Furin inhibitor: -10.1; Autophagy HCS: inactive

What do the screens show for `CCCCS/C(=C(/C#N)C(N)=O)c1cc2c([nH]1)CCCC2`?
Insulin prom up: 0.95; bCat nuc transl: 4.2; HSV replic up: inactive; MT stabilizer: 11.9*; Furin inhibitor: -4.2; Autophagy HCS: inactive

What do the screens show for `N#CCc1nc(CSc2nc3ccccc3s2)cs1`?
Insulin prom up: 4.03*; HSV replic up: inactive; MT stabilizer: 2.7; Furin inhibitor: 0.8; Autophagy HCS: inactive

How did O=C(COc1ccc(C(=O)c2ccccc2)cc1)NCc1ccc(F)cc1 do in these assays?
Insulin prom up: 1.55; bCat nuc transl: 158.1*; HSV replic up: inactive; MT stabilizer: 9.7*; Furin inhibitor: -7.1; Autophagy HCS: inactive

Results for Cc1ccc(/C=N/NC(=O)c2ccc3c(c2)OCCO3)s1 ?
Insulin prom up: 0.71; bCat nuc transl: 66.3*; HSV replic up: inactive; Furin inhibitor: -4.7

What do the screens show for `CCN1CCN(C(c2cc3cccc(C)c3[nH]c2=O)c2nnnn2Cc2ccccc2)CC1` (centres undefined)?
Insulin prom up: 0.33; bCat nuc transl: 0.3; HSV replic up: inactive; MT stabilizer: 3.5; Furin inhibitor: -18.3; Autophagy HCS: inactive
